Measured values taken from ChEMBL document CHEMBL5136960, “Discovery of sustainable drugs for Alzheimer's disease: cardanol-derived cholinesterase inhibitors with antioxidant and anti-amyloid properties” (RSC Med Chem, 2021).
The source made the active and inactive calls. The calls are words filed in the database; no cut-off is given here.

How the values were obtained:
[1] = Solubility of compound in 5% DMSO/PBS solution; assay type: physicochemical
[2] = biological target: T1, Acetylcholinesterase (Homo sapiens, UniProt P22303); assay: Inhibition of AChE in human serum at 20 uM by Ellman's method; assay type: cell-free
T1 sequence (P22303 whole entry): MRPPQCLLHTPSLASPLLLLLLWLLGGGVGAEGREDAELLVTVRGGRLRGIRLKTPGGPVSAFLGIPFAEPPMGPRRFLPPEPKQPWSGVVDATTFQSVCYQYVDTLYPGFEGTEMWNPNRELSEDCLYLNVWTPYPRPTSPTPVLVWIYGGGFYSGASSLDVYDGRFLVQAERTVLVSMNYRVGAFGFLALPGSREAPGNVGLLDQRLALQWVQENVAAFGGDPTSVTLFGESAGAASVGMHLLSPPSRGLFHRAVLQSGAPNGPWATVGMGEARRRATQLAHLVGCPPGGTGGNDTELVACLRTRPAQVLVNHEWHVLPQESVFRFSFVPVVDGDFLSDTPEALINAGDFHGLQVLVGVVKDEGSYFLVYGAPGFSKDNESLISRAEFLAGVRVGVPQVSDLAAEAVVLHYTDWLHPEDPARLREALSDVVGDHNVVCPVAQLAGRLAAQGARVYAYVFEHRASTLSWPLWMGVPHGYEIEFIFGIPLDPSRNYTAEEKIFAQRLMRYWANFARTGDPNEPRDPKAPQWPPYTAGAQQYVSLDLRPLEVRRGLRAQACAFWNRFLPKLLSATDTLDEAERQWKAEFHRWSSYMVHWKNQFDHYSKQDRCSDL

[3] = system: HepG2; assay: Cytotoxicity against human HepG2 cells assessed as cell viability upto 10 uM for 24 hrs by MTT assay; assay type: toxicity, cell-based; details: hepg2, 24 h
How it was run: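 HepG2 cells grown in DMEM with 10% FBS and penicillin/streptomycin at 37 °C, 5% CO2. Seeded at 5×10^3 cells/well and left to adhere overnight. Exposed 24 h to 1.25-10 µM, with DMSO vehicle as control. Then 300 µM MTT in DMEM for 2 h at 37 °C. Formazan dissolved in DMSO and read at 570 nm.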

[4] = biological target: T1, Acetylcholinesterase; assay: Inhibition of AChE in human serum by Ellman's method; assay type: cell-free
[5] = system: SH-SY5Y; assay: Inhibition of TBH-induced reactive oxygen species production in human SHSY-5Y cells at 10 uM preincubated for 24 hrs followed by TBH addition by DCFH-DA staining based flow cytometry; assay type: functional, cell-based
[6] = biological target: Amyloid-beta precursor protein (Homo sapiens) (UniProt P05067); assay: Inhibition of amyloid beta42 (unknown origin) aggregation assessed as non toxic aggregrates formation measured after 48 hrs TEM imaging analysis
Chain of Amyloid-beta precursor protein (Homo sapiens) (P05067 whole entry): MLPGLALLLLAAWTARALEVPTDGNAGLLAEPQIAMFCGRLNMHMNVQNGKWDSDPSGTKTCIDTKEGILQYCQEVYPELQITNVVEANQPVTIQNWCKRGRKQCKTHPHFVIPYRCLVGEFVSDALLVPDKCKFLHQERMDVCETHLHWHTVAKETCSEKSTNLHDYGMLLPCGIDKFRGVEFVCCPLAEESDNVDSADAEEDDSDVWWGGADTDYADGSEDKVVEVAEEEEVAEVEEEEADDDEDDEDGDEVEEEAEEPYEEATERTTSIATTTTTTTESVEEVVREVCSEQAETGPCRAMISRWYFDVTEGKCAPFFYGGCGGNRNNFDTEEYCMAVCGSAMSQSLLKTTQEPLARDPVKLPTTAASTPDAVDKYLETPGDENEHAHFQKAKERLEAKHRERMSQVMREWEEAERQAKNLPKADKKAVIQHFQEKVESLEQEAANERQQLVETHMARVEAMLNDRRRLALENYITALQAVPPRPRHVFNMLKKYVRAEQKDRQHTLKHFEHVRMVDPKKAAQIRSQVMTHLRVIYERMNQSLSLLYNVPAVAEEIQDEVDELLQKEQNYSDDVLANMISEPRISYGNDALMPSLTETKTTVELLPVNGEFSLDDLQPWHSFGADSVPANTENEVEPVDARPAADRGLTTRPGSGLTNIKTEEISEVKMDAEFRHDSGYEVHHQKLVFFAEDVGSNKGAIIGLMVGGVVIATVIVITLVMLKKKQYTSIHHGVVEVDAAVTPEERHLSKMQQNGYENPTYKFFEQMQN
How it was run: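 Synthetic Aβ42, freeze-dried, redissolved in PBS pH 7.4 to 60 µM and vortexed about 5 min. Compound added at 1:5 Aβ42:compound. A 20 µL aliquot applied to the grid for 2 min, negatively stained with 1% uranyl acetate for 2 min, dried and imaged by TEM at 120 kV.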

[7] = biological target: T2, Cholinesterase (Homo sapiens, UniProt P06276); assay: Inhibition of BChE in human serum by Ellman's method; assay type: cell-free
T2 sequence (P06276 whole entry): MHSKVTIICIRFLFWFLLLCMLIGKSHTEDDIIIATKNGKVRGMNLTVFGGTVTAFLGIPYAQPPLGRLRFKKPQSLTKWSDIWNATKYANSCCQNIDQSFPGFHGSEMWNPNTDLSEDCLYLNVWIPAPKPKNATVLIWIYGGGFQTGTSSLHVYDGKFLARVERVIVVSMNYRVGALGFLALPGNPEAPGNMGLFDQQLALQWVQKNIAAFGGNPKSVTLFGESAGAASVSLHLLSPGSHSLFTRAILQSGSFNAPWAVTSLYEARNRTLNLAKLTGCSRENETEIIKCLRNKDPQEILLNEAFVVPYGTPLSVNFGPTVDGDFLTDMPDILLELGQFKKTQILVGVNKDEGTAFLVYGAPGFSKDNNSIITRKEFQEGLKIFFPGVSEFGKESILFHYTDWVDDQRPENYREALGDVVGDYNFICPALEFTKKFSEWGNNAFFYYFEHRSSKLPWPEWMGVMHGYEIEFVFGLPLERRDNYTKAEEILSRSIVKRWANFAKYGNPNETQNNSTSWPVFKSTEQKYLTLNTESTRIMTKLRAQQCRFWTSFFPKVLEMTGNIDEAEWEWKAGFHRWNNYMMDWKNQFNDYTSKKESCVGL
How it was run: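 Human serum BChE, 0.02 U, in 0.1 M phosphate pH 8.0 with 340 μM DTNB and 5% methanol final. 20 min enzyme–compound preincubation at 37 °C, then 550 μM butyrylthiocholine iodide added. Rate from A412 slope over 240 s, blank-corrected. Five concentrations chosen to give 20–80% inhibition. IC50 taken from log concentration–inhibition curves. Mean of ≥2 independent triplicate experiments.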

[8] = Antioxidant activity assessed as gallic acid equivalents by HORAC assay; assay type: functional
How it was run: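 Hydroxyl radical scavenging (HORAC kit). Methanol stocks (2-4 mM) diluted to 50 µM in assay buffer. Sample and fluorescein incubated 30 min at room temperature, then hydroxyl radical initiator and Fenton reagent added. Fluorescence decay read at ex 480/em 530 nm. AUC minus blank, divided by AUC of 50 µM gallic acid minus blank, gives gallic acid equivalents.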

[9] = biological target: T2, Cholinesterase; assay: Inhibition of BChE in human serum at 20 uM by Ellman's method; assay type: cell-free
How it was run: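 Human serum BChE, 0.02 U, in 0.1 M phosphate pH 8.0 with 340 μM DTNB and 5% methanol final. Compound preincubated with enzyme 20 min at 37 °C, then 550 μM butyrylthiocholine iodide added. Initial rate read as A412 over 240 s, with an enzyme-free blank. Percent inhibition at a single 20 μM. Mean of ≥2 independent experiments, each in triplicate.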

[10] = Stability in plasma (unknown orgin) measured upto 60 mins; assay type: ADME, cell-free; details: 1 h
How it was run: (§1)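 Pooled human plasma. Compound added from a 1 µM DMSO solution and incubated at 37 °C for 0, 15, 30, 60 or 120 min. Reaction stopped with cold acetonitrile containing internal standard, then centrifuged. Supernatant analysed by reverse-phase C18 HPLC-MS in positive mode. Compound/IS peak-area ratio at each time, relative to 0 min, gives percent remaining. Phosphate buffer pH 7.4 used as control matrix, rivastigmine as positive control.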

[11] = Stability in plasma (unknown orgin) measured after 120 mins; assay type: ADME, cell-free; details: read-out: Stability; how it was run: as §1

Compound	solubility [1]	inhibition [2]	Activity [3]	IC50 [4]	inhibition [5]	inhibition [6]	IC50 [7]	Activity [8]	inhibition [9]	Stability [10]	remaining at 2 h [11]
OCCCCCCCCc1ccc(CN2CCCCCC2)c(O)c1	< 5 mM	< 10%	Non-Toxic	785 µM	Active	Active	4.62 µM	3.5 equiv	77.1%	Stable	85%
CN(Cc1ccccc1)Cc1ccc(CCCCCCCCO)cc1O	–	19.4%	–	–	–	Active	6.74 µM	3.7 equiv	68.3%	–	–
OCCCCCCCCc1ccc(CN2CCSCC2)c(O)c1	–	12.1%	–	–	–	–	–	4.38 equiv	16.6%	–	–
CN1CCN(Cc2ccc(CCCCCCCCO)cc2O)CC1	–	< 5%	–	–	–	–	–	4.8 equiv	10.6%	–	–
OCCCCCCCCc1ccc(CN2CCNCC2)c(O)c1	–	< 10%	–	–	–	–	–	1.49 equiv	17.7%	–	–
OCCCCCCCCc1ccc(CN2CCCC2)c(O)c1	–	31.1%	–	47.6 µM	–	–	13.3 µM	4.88 equiv	59%	–	–
COc1cc(/C=C/C(=O)O)ccc1O	–	–	–	–	–	–	–	4.04 equiv	–	–	–
CCN(CC)Cc1ccc(CCCCCCCCO)cc1O	–	12.4%	–	–	–	Active	17.5 µM	5.49 equiv	50.5%	–	–
OCCCCCCCCc1ccc(CN2CCOCC2)c(O)c1	–	< 5%	–	–	–	Active	–	9.73 equiv	< 10%	–	–
CC(=O)N1CCN(Cc2ccc(CCCCCCCCO)cc2O)CC1	–	< 10%	–	–	–	–	–	4.52 equiv	< 5%	–	–
OCCCCCCCCc1ccc(CN2CCCCC2)c(O)c1	< 3.9 mM	40.5%	Non-Toxic	30 µM	Active	Active	6.12 µM	4.37 equiv	73.5%	Stable	97%
